# Measurements as given in ChEMBL document CHEMBL3045605, “Synthesis and anticancer evaluation of novel 3,5-diaryl-thiazolo[4,5-d]pyrimidin-2-one derivatives” (2013).
# Columns and labels:
# Assay type in all cases: functional
# NCI-H460 [1] = assay: Anticancer activity against Homo sapiens (human) NCI-H460 cells by SRB assay
# Summary of the method: (§1)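 Five-dose NCI 60-cell-line panel testing at tenfold dilutions from 10−4 to 10−8 M, with growth read by sulforhodamine B protein staining. For each cell line: GI50 is the molar concentration giving half growth inhibition; TGI is total growth inhibition (cytostatic); LC50 is the molar concentration killing 50% of the initial cells (cytotoxic).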
# NCI-H460 [2] = assay: Anticancer activity against Homo sapiens (human) NCI-H460 cells assessed as cell growth at 10 uM by SRB assay; details: read-out: Activity
# Summary of the method: (§2)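 Single-dose screen in the NCI 60-human-tumour-cell-line panel (nine cancer types) at 10−5 M. Cell growth was estimated by sulforhodamine B protein staining and reported as percent growth of treated cells relative to untreated controls.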
# NCI-H23 = assay: Anticancer activity against Homo sapiens (human) NCI-H23 cells assessed as cell growth at 10 uM by SRB assay; details: read-out: Activity; summary of the method: as §2
# EKVX = assay: Anticancer activity against Homo sapiens (human) EKVX cells assessed as cell growth at 10 uM by SRB assay; details: read-out: Activity
# Summary of the method: (§3)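 NCI 60-cell human tumour panel (nine cancer types) screened at one concentration, 10−5 M. Cell growth estimated by sulforhodamine B protein staining and reported as percent growth of treated cells relative to untreated controls.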
# NCI-H522 = assay: Anticancer activity against Homo sapiens (human) NCI-H522 cells by SRB assay; summary of the method: as §1
# HOP-92 = assay: Anticancer activity against Homo sapiens (human) HOP92 cells by SRB assay
# Summary of the method: (§4)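 NCI 60-line panel, five tenfold dilutions from 10−4 to 10−8 M, growth read by sulforhodamine B staining against untreated controls. From the dose–response per line: GI50 (molar concentration giving half growth inhibition), TGI (molar concentration giving total growth inhibition, cytostatic) and LC50 (molar concentration killing 50% of initial cells, cytotoxic).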
# HOP-62 [3] = assay: Anticancer activity against Homo sapiens (human) HOP62 cells by SRB assay; summary of the method: as §4
# HL-60(TB) [4] = assay: Anticancer activity against Homo sapiens (human) HL-60(TB) cells by SRB assay
# Summary of the method: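 NCI panel of about 60 human tumour cell lines, tested at five tenfold dilutions from 10−4 to 10−8 M, with sulforhodamine B read-out. GI50 (molar concentration giving half growth inhibition), TGI (total growth inhibition) and LC50 (50% death of initial cells) were calculated for each cell line.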
# HOP-62 [5] = assay: Anticancer activity against Homo sapiens (human) HOP62 cells assessed as cell growth at 10 uM by SRB assay; details: read-out: Activity; summary of the method: as §3
# K562 = assay: Anticancer activity against Homo sapiens (human) K562 cells assessed as cell growth at 10 uM by SRB assay; details: read-out: Activity; summary of the method: as §3
# MOLT-4 = assay: Anticancer activity against Homo sapiens (human) MOLT4 cells assessed as cell growth at 10 uM by SRB assay; details: read-out: Activity; summary of the method: as §2
# CCRF-CEM = assay: Anticancer activity against Homo sapiens (human) CCRF-CEM cells assessed as cell growth at 10 uM by SRB assay; details: read-out: Activity; summary of the method: as §3
# HL-60(TB) [6] = assay: Anticancer activity against Homo sapiens (human) HL-60(TB) cells assessed as cell growth at 10 uM by SRB assay; details: read-out: Activity
# Summary of the method: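 NCI 60-cell-line human tumour panel screen at a single 10−5 M concentration. Cell growth was estimated by sulforhodamine B protein staining. Results are given as percent growth of treated cells relative to untreated controls.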
# NCI/ADR-RES = assay: Anticancer activity against Homo sapiens (human) NCI/ADR-RES cells by SRB assay; summary of the method: as §1
# OVCAR-3 = assay: Anticancer activity against Homo sapiens (human) OVCAR3 cells by SRB assay; summary of the method: as §1
# SK-MEL-28 = assay: Anticancer activity against Homo sapiens (human) SK-MEL-28 cells by SRB assay; summary of the method: as §1
# MDA-MB-435 = assay: Anticancer activity against Homo sapiens (human) MDA-MB-435 cells by SRB assay; summary of the method: as §1
# SNB-19 [7] = assay: Anticancer activity against Homo sapiens (human) SNB19 cells by SRB assay; summary of the method: as §1
# SF-295 = assay: Anticancer activity against Homo sapiens (human) SF295 cells by SRB assay; summary of the method: as §1
# HT-29 = assay: Anticancer activity against Homo sapiens (human) HT-29 cells by SRB assay; summary of the method: as §4
# OVCAR-8 = assay: Anticancer activity against Homo sapiens (human) OVCAR8 cells assessed as cell growth at 10 uM by SRB assay; details: read-out: Activity; summary of the method: as §2
# M14 = assay: Anticancer activity against Homo sapiens (human) M14 cells assessed as cell growth at 10 uM by SRB assay; details: read-out: Activity; summary of the method: as §3
# U-251 = assay: Anticancer activity against Homo sapiens (human) U251 cells assessed as cell growth at 10 uM by SRB assay; details: read-out: Activity
# Summary of the method: (§5)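 NCI 60-cell human tumour panel (leukemia, melanoma, lung, colon, CNS, breast, ovarian, prostate, renal lines) given a single 10−5 M dose. Growth is expressed as percent growth of treated cells relative to untreated controls, with cell growth/viability estimated by sulforhodamine B protein staining.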
# SNB-19 [8] = assay: Anticancer activity against Homo sapiens (human) SNB19 cells assessed as cell growth at 10 uM by SRB assay; details: read-out: Activity; summary of the method: as §2
# SNB-75 = assay: Anticancer activity against Homo sapiens (human) SNB75 cells assessed as cell growth at 10 uM by SRB assay; details: read-out: Activity; summary of the method: as §2
# T47D [9] = assay: Anticancer activity against Homo sapiens (human) T47D cells by SRB assay
# Summary of the method: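 NCI five-dose follow-up on the 60-line human tumour panel at tenfold dilutions from 10−4 to 10−8 M, with growth read by sulforhodamine B protein assay against untreated controls. For each cell line, GI50 (half growth inhibition), TGI (total growth inhibition) and LC50 (50% death of initial cells) are calculated as molar concentrations.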
# RXF 393 = assay: Anticancer activity against Homo sapiens (human) RXF393 cells by SRB assay; summary of the method: as §1
# CAKI-1 [10] = assay: Anticancer activity against Homo sapiens (human) CAKI-1 cells by SRB assay; summary of the method: as §4
# MDA-MB-468 = assay: Anticancer activity against Homo sapiens (human) MDA-MB-468 cells assessed as cell growth at 10 uM by SRB assay; details: read-out: Activity; summary of the method: as §2
# T47D [11] = assay: Anticancer activity against Homo sapiens (human) T47D cells assessed as cell growth at 10 uM by SRB assay; details: read-out: Activity; summary of the method: as §5
# PC-3 = assay: Anticancer activity against Homo sapiens (human) PC3 cells assessed as cell growth at 10 uM by SRB assay; details: read-out: Activity; summary of the method: as §2
# TK-10 = assay: Anticancer activity against Homo sapiens (human) TK10 cells assessed as cell growth at 10 uM by SRB assay; details: read-out: Activity; summary of the method: as §5
# CAKI-1 [12] = assay: Anticancer activity against Homo sapiens (human) CAKI-1 cells assessed as cell growth at 10 uM by SRB assay; details: read-out: Activity; summary of the method: as §3
# SN12C = assay: Anticancer activity against Homo sapiens (human) SN12C cells assessed as cell growth at 10 uM by SRB assay; details: read-out: Activity; summary of the method: as §2
smiles,measurement,setting,value
O=c1sc2c(Cl)nc(-c3ccccc3)nc2n1-c1ccccc1,GI50,NCI-H460 [1],25.1 µM
same,growth at 10 µM,NCI-H460 [2],78%
same,growth at 10 µM,NCI-H23,20%
same,growth at 10 µM,EKVX,84%
same,GI50,NCI-H522,1.23 µM
same,TGI,NCI-H522; read-out: pTGI (converted),3.02 µM
same,GI50,HOP-92,3.09 µM
same,TGI,HOP-92; read-out: pTGI (converted),67.6 µM
same,GI50,HOP-62 [3],3.63 µM
same,CC50,HOP-62 [3]; read-out: pLC50 (the source's name) (converted),72.4 µM
same,TGI,HOP-62 [3]; read-out: pTGI (converted),15.5 µM
same,GI50,HL-60(TB) [4],5.89 µM
same,growth at 10 µM,HOP-62 [5],15%
same,growth at 10 µM,K562,19%
same,growth at 10 µM,MOLT-4,54%
same,growth at 10 µM,CCRF-CEM,23%
same,growth at 10 µM,HL-60(TB) [6],38%
same,GI50,NCI/ADR-RES,21.4 µM
same,GI50,OVCAR-3,1.78 µM
same,TGI,OVCAR-3; read-out: pTGI (converted),79.4 µM
same,GI50,SK-MEL-28,3.39 µM
same,LC50,SK-MEL-28,69.2 µM
same,TGI,SK-MEL-28; read-out: pTGI (converted),13.2 µM
same,GI50,MDA-MB-435,4.9 µM
same,TGI,MDA-MB-435; read-out: pTGI (converted),45.7 µM
same,GI50,SNB-19 [7],41.7 µM
same,GI50,SF-295,57.5 µM
same,GI50,HT-29,3.89 µM
same,TGI,HT-29; read-out: pTGI (converted),19.1 µM
same,growth at 10 µM,OVCAR-8,-45%
same,growth at 10 µM,M14,16%
same,growth at 10 µM,U-251,20%
same,growth at 10 µM,SNB-19 [8],70%
same,growth at 10 µM,SNB-75,12%
same,GI50,T47D [9],17 µM
same,GI50,RXF 393,2.4 µM
same,LC50,RXF 393,38 µM
same,TGI,RXF 393; read-out: pTGI (converted),8.91 µM
same,GI50,CAKI-1 [10],2.34 µM
same,LC50,CAKI-1 [10],46.8 µM
same,TGI,CAKI-1 [10]; read-out: pTGI (converted),5.75 µM
same,growth at 10 µM,MDA-MB-468,20%
same,growth at 10 µM,T47D [11],57%
same,growth at 10 µM,PC-3,11%
same,growth at 10 µM,TK-10,51%
same,growth at 10 µM,CAKI-1 [12],-30%
same,growth at 10 µM,SN12C,43%
